Source: article PMC9366314 (Acta Pharmaceutica Sinica. B, 2022)

Legend:
[1] = tested on: MP41 cells; test: Apoptosis assay by flow cytometry; format: cell-based; details: 48 h
Outline: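 MP41 cells were seeded at 3 × 10^5 cells/well, left overnight, then exposed to test compound for 48 h. Washed cells were stained with Annexin V-FITC for 15 min, then with PI for 5 min. Samples were analysed by flow cytometry. Data are mean ± SEM, n = 3.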

[2] = tested on: MP41 cells (GNA11 Q209L mutation); test: Cell proliferation inhibition assay; format: cell-based; details: MP41, 72 h, read-out: Antiproliferation (IC50, μmol/L) MP41
Outline: (§1)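 Uveal melanoma cells were grown in RPMI-1640 with 10% FBS at 37 °C, 5% CO2. They were resuspended at 3 × 10^3 cells/mL, seeded and left overnight. Cells were exposed to a concentration series of test compound for 72 h. CCK-8 was added for 2–4 h and absorbance read at 450 nm. IC50 values were fitted from the curves and reported as mean ± SEM, n = 3.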

[3] = tested on: 92.1 cells; test: Clonogenic; format: cell-based; details: 1 and 3 μmol/L; 9 days
Outline: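 92.1 cells were exposed to test compound for 9 days, and colonies were counted with a colony counter. Data are mean ± SEM, n = 3.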

[4] = tested on: MP41 cells; test: Cell cycle analysis by flow cytometry, MP41; format: cell-based; details: 48 h
Outline: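 MP41 cells were seeded at 3 × 10^5 cells/well, left overnight, then exposed to test compound for 48 h. Cells were washed and fixed in 70% ethanol at 4 °C for 12 h. Staining with RNase (100 μg/mL) and PI (50 μg/mL) ran at 37 °C for 0.5 h. Phase distribution was read by flow cytometry. Data are mean ± SEM, n = 3.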

[5] = tested on: CHO-M1 cells; test: Cytotoxicity on CHO-M1 cells; format: cell-based; details: CCK-8
[6] = tested on: 92.1 cells; test: Transwell migration assay, 92.1; format: cell-based; details: 3, 10, and 20 μmol/L; 48 h
[7] = tested on: phosphorylated YAP; test: Western blot of phosphorylated YAP in MP41 xenograft tumor tissues; format: in vivo, mice; details: testing dose
Outline: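 Nude BALB/c nu/nu mice (18–22 g, 6–8 weeks) bearing MP41 xenografts were randomised (n = 6/group) and dosed ip daily for 21 days (5, 15 or 30 mg/kg/day arms). Tumours were taken on Day 22 and lysed in RIPA with phosphatase and protease inhibitors. Lysates were spun at 15,000 rpm, 4 °C for 15 min, protein quantified by BCA, run on 8–12% SDS-PAGE, transferred to PVDF, blocked in 5% BSA and detected by ECL.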

[8] = tested on: 92.1 cells; test: Apoptosis assay by flow cytometry, 92.1; format: cell-based
[9] = Human liver microsome stability assay; format: in vitro ADME; details: liver microsomes, pH 7.4
Outline: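 Test compound (1 μmol/L) was preincubated for 5 min at 37 °C with human liver microsomes (0.5 mg/mL) in 100 mmol/L potassium phosphate, pH 7.4, with 5 mmol/L MgCl2. Reactions were started with 1 mmol/L NADPH. Aliquots were quenched with acetonitrile containing internal standard at 0, 5, 15, 30 and 45 min, centrifuged and analysed by LC–MS/MS for half-life and intrinsic clearance.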

[10] = tested on: MP41 cells; test: Transwell migration assay, MP41; format: cell-based; details: 3, 10, and 20 μmol/L; 48 h
Outline: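 MP41 cells were seeded at 1 × 10^4 cells/well in Transwell upper chambers, with RPMI-1640 plus 20% FBS in the lower chamber, and left overnight. Test compound was added for 48 h. Cells left in the upper chamber were removed, and cells on the lower side were stained with crystal violet for 0.5 h and counted by microscope at ×40.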

[11] = tested on: Gαq/11; test: AngII-induced intracellular Ca2+ release in HEK293-AT1R cells; format: cell-based; details: 100 μmol/L
Outline: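 HEK293 cells overexpressing AT1R were loaded with Fluo-4 AM at 37 °C for 1 h, then pretreated with test compound for 0.5 h. AngII was added at a range of concentrations to build a dose–response curve. Fluorescence was read at 485/525 nm excitation/emission. Data are mean ± SEM, n = 3.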

[12] = tested on: MP41 cells; test: Transwell invasion assay, MP41; format: cell-based; details: 3, 10, and 20 μmol/L
Outline: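 MP41 cells (1 × 10^4/well) were placed in Transwell upper chambers, with RPMI-1640 plus 20% FBS in the lower chamber, and left overnight. Cells were then exposed to test compound for 48 h. Non-migrated cells in the upper chamber were removed. Cells in the lower chamber were stained with crystal violet for 0.5 h and counted by microscope at ×100. Data are mean ± SEM, n = 3.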

[13] = tested on: MP41 cells; test: Rescue assay, siRNA GNA11 knockdown in MP41 cells; format: cell-based; details: 72 h
Outline: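 Cells were transfected with siRNA against GNA11 (MP41) or GNAQ (92.1), or with a matching control siRNA. After 48 h, cells were reseeded at 3000 cells/well and cultured 18–24 h. They were then exposed to test compound for 72 h. CCK-8 was added for 2–4 h and absorbance read at 450 nm. Data are mean ± SEM, n = 3.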

[14] = tested on: 92.1 cells; test: Cell cycle analysis by flow cytometry, 92.1; format: cell-based
[15] = tested on: MP41 xenograft; test: MP41 xenograft model; format: in vivo, nude BALB/c nu/nu mice; details: 21 days
Outline: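 Nude BALB/c nu/nu mice (18–22 g, 6–8 weeks) bearing MP41 xenografts were randomised at n = 6/group. They received vehicle or test compound (5, 15 or 30 mg/kg/day) ip for 21 consecutive days. Body weight and tumour size were recorded every 2 days. Tumours were harvested on day 22 for weighing and H&E staining. Groups were compared by one-way ANOVA.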

[16] = tested on: 92.1 cells (GNAQ Q209L mutation); test: Cell proliferation inhibition assay; format: cell-based; details: 72 h, read-out: Antiproliferation (IC50, μmol/L) 92.1
Outline: as §1

[17] = tested on: 92.1 cells; test: Transwell invasion assay, 92.1; format: cell-based; details: 3, 10, and 20 μmol/L
[18] = tested on: MP41 cells; test: Clonogenic; format: cell-based; details: 1 and 3 μmol/L; 9 days
Outline: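 MP41 cells were seeded at 4000 cells/well and left overnight. They were exposed to test compound for 9 days, with medium and compound renewed every three days. Colonies were fixed in 4% paraformaldehyde for 15 min, stained with crystal violet for 0.5 h and counted with a colony counter. Data are mean ± SEM, n = 3.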

- CLint scaled at 1 μmol/L [9]: 30.2 mL/min/kg
- half-life at 1 μmol/L [9]: 57.5 min
SMILES: CN1CCC[C@H]1CN1CCn2cc(-c3ccccc3)nc2[C@@H]1CC1CCCCC1 [GQ262]
- Cell apoptosis ([1]; 3 μmol/L): 11.5%
- Cell apoptosis ([1]; 10 μmol/L): 16.0%
- IC50 [2]: 5.1 ± 0.6 µmol/L
- Colony formation of 92.1 cells [3]: obviously blocked the colony formation
- Cellular proportion in G0/G1 phase ([4]; 3 μmol/L): 78.0%
- Cellular proportion in G0/G1 phase ([4]; 10 μmol/L): 79.4%
- Cell viability of CHO-M1 cells, 2 h ([5]; 2 h, 10 and 20 μmol/L): did not impact the cell viability
- Cell viability of CHO-M1 cells, 24 h ([5]; 24 h, up to 20 μmol/L): did not impact the cell viability
- 92.1 cell migration [6]: remarkably and dose-dependently inhibited
- Phosphorylated YAP expression in tumor tissues [7]: increased the accumulation of phosphorylated YAP
- Apoptotic rate ([8]; 10 μmol/L): 9.34%
- Apoptotic rate ([8]; 20 μmol/L): 17.5%
- MP41 cell migration [10]: remarkably and dose-dependently inhibited
- Effect on AngII-stimulated Ca2+ release [11]: obviously suppressed the Ca^2+ release
- MP41 cell invasion [12]: poor invasion
- Antiproliferative activity on MP41 (si#control) ([13]; 5 and 10 μmol/L): remarkable antiproliferative activity
- Antiproliferative activity on MP41 (si#GNA11) ([13]; GNA11 knockdown): could not inhibit MP41 cell proliferation
- Cellular proportion in G0/G1 phase ([14]; 10 μmol/L): 77.1%
- Cellular proportion in G0/G1 phase ([14]; 20 μmol/L): 83.5%
- Tumor growth inhibition (TGI) ([15]; 5 mg/kg/day ip): 55.2%
- Tumor growth inhibition (TGI) ([15]; 15 mg/kg/day ip): 82.8%
- Tumor growth inhibition (TGI) ([15]; 30 mg/kg/day ip): 106.6%
- Body weight of the mice ([15]; 5, 15, 30 mg/kg/day ip): did not decline
- Side effects during and after the treatment (H&E staining) ([15]; 5, 15, 30 mg/kg/day ip): did not observe manifest side effects
- IC50 [16]: 10.4 ± 0.1 µmol/L
- 92.1 cell invasion [17]: poor invasion
- Colony formation of MP41 cells [18]: obviously blocked the colony formation
